One compound from ChEMBL document CHEMBL4422614 (Eur J Med Chem, 2019) can be followed below.

Structures are written as SMILES. Calls of active or inactive are those of the source. The calls are words filed in the database; no cut-off is given here.

Series [1] can be described thus: Metal chelating activity of the compound assessed as formation of ferrous-compound complex at 50 uM after 30 mins by UV-vis spectrophotometric analysis. In a few lines:
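UV-vis absorption spectra of compound (50 µM) were recorded in HEPES buffer alone and with 50 µM CuSO4, ZnCl2, FeSO4 or FeCl3, and spectral changes were assessed.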

Series [2] is described as follows: Hepatotoxicity in C57BL/6 mouse assessed as abnormal changes up to 2000 mg/kg, ig after 14 days by microscopic analysis. It counts as toxicity, organism-based. The note with it: in vivo, po, 336 h. Summed up: (§1)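 Mice given a single intragastric dose of test compound at various dosages, then observed for 14 days for death and abnormal behaviour. On day 14, animals were sacrificed and heart, liver, lungs and kidneys examined.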

A short description of series [3]: Nephrotoxicity in C57BL/6 mouse assessed as abnormal changes up to 2000 mg/kg, ig after 14 days by microscopic analysis. It counts as toxicity, organism-based. The following applies: in vivo, po, 336 h. In a few lines:
as §1

A short description of series [4]: Nephrotoxicity in C57BL/6 mouse assessed as tissue damage up to 2000 mg/kg, ig after 14 days by microscopic analysis. Format: toxicity, organism-based. The note with it: in vivo, po, 336 h. Summed up:
as §1

Series [5] is described as follows: Acute Toxicity in C57BL/6 mouse lung assessed as abnormal changes up to 2000 mg/kg, ig after 14 days by microscopic analysis. It counts as organism-based. The note with it: in vivo, po, 336 h. In a few lines: as §1
A short description of series [6]: Toxicity in amyloid beta (25 to 35 residues) induced C57BL/6J mouse model of Alzheimer's disease assessed as emesis at 30 mg/kg/day, ig administered for 26 consecutive days. Format: organism-based. The following applies: in vivo, po. In a few lines: (§2)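 Mice were randomized into 7 groups. All except sham got an ICV injection of Aβ25-35 (3 nmol); sham got the same volume of saline ICV. Dosing was intragastric daily for 26 days, with 0.5% CMC-Na as vehicle for sham and model. Body weight, diarrhea and emesis-like behavior were monitored.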

In series [7] the test system is Mus musculus. The series can be described thus: Cognition enhancement activity in amyloid beta (25 to 35 residues) induced C57BL/6J mouse model of Alzheimer's disease assessed as swimming speed at 4 mg/kg/day, ig administered for 26 consecutive days by Morris water maze test (reference value: 15.6 +/- 2.4 cm/sec). It counts as functional. Summed up:
as §2

Series [8] has as its system Mus musculus. The series can be described thus: Neuroprotection in C57BL/6J mouse model of amyloid beta (25 to 35 residues) induced Alzheimer's disease assessed as reduction in ratio of apoptotic neuron in CA1 hippocampus region at 30 mg/kg/day, ig administered for 26 consecutive days by hematoxylin and eosin staining-based light microscopic analysis (reference value: 40.6 +/- 12.5%). It counts as ADME, organism-based. Also noted: scale not given: the % may be the effect or the level left. The following applies: in vivo, po. In a few lines: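 Hippocampal CA1, CA3 and DG neurons were stained with H&E after the Aβ25-35 ICV model and 26-day intragastric dosing. Denatured cell index = denatured cells/total cells, n = 5. Values are mean ± SD, two-way ANOVA versus model.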

The nature of series [9]: Metal chelating activity assessed as inhibition of Cu(II)-induced amyloid beta (1 to 42 residues) aggregation at 25 uM after 24 hrs by TEM assay. In a few lines:
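Samples were prepared as for the ThT assay. 10 µL aliquots were applied to carbon-coated copper grids for 2 min, then stained with 3% phosphotungstic acid for 2 min and imaged by transmission electron microscopy.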

Series [10] is described as follows: in vitro. The following applies: Sprague-Dawley, rat, liver microsomes. (In general: Liver microsomes are vesicles of endoplasmic reticulum, rich in cytochrome P450 enzymes.)

What is called half-life is the time in which the quantity being followed falls by half. Turning to `COc1ccc(C(=O)Nc2ccc(O)c3ncccc23)cc1OC1CCCC1.Cl`, the outcome in series [1] and in series [9] was Active. Also, the Activity entry in series [2] was “Non-Toxic”; in series [3] it was “Non-Toxic”; in [4], “Non-Toxic”; in [5], “Non-Toxic”; in series [6], “Non-Toxic”; in series [7] it was 15.3 cm/s. Further, the Activity in [8] is recorded as 13.8%. The half-life in series [10] amounted to 51.7 min.
